ChEMBL document CHEMBL5058577, “EUbOPEN Chemogenomics Library 2 (Multiplex)” (2022)

System: HEK-293T
Experiment: Multiplex assay against HEK293T
Format: toxicity, cell-based
Details: human
How it was run: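 Live cells were stained at seeding with Hoechst33342, BioTracker Green Microtubule Cytoskeleton Dye, MitoTracker Red and Annexin V Alexa Fluor 680. Following compound addition, they were imaged on a CQ1 microscope at 37°C and 5% CO2 and gated by CellPathfinder machine learning into Hoechst high-intensity objects or normal cells, with normal cells split into healthy, pyknosed or fragmented nuclei and pyknosed cells into mitotic or apoptotic. Tubulin, mitochondrial-mass and membrane-permeability phenotypes are per cents of healthy-nucleus cells.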

[1] = 12 h, 1 µM, compound concentration 1 uM, replicate 1
[2] = 12 h, 1 µM, compound concentration 1 uM, replicate 2
[3] = 12 h, 10 µM, compound concentration 10 uM, replicate 1
[4] = 12 h, 10 µM, compound concentration 10 uM, replicate 2
[5] = 24 h, 1 µM, compound concentration 1 uM, replicate 1
[6] = 24 h, 1 µM, compound concentration 1 uM, replicate 2
[7] = 24 h, 10 µM, compound concentration 10 uM, replicate 1
[8] = 24 h, 10 µM, compound concentration 10 uM, replicate 2
[9] = 48 h, 1 µM, compound concentration 1 uM, replicate 1
[10] = 48 h, 1 µM, compound concentration 1 uM, replicate 2
[11] = 48 h, 10 µM, compound concentration 10 uM, replicate 1
[12] = 48 h, 10 µM, compound concentration 10 uM, replicate 2

## OCCCNc1cc(-c2ccnc(Nc3cccc(Cl)c3)n2)ccn1
[1]
  Population Apoptotic (%): 66%
  Population Fragmented Nuclei (%): 9%
  Population Healthy Nuclei (%): 66%
  Population Hoechst High Intensity Objects (%): 14%
  Population Membrane Permeable-Phenotype (%): 0%
  Population Mitochondria Different-Phenotype (%): 82%
  Population Mitotic Cells (%): 33%
  Population Normal (%): 85%
  Population Pyknosed Nuclei (%): 24%
  Population Tubulin-Different-Phenotype (%): 75%
  Total Cell Count: 204
[2]
  Population Apoptotic (%): 65%
  Population Fragmented Nuclei (%): 8%
  Population Healthy Nuclei (%): 74%
  Population Hoechst High Intensity Objects (%): 11%
  Population Mitochondria Different-Phenotype (%): 88%
  Population Mitotic Cells (%): 34%
  Population Normal (%): 88%
  Population Pyknosed Nuclei (%): 16%
  Population Tubulin-Different-Phenotype (%): 57%
  Total Cell Count: 173
[3]
  Population Apoptotic (%): 78%
  Population Fragmented Nuclei (%): 14%
  Population Healthy Nuclei (%): 55%
  Population Hoechst High Intensity Objects (%): 30%
  Population Membrane Permeable-Phenotype (%): 1%
  Population Mitochondria Different-Phenotype (%): 83%
  Population Mitotic Cells (%): 21%
  Population Normal (%): 69%
  Population Pyknosed Nuclei (%): 30%
  Population Tubulin-Different-Phenotype (%): 80%
  Total Cell Count: 249
[4]
  Population Apoptotic (%): 75%
  Population Healthy Nuclei (%): 67%
  Population Hoechst High Intensity Objects (%): 41%
  Population Membrane Permeable-Phenotype (%): 10%
  Population Mitochondria Different-Phenotype (%): 85%
  Population Mitotic Cells (%): 25%
  Population Normal (%): 58%
  Population Pyknosed Nuclei (%): 18%
  Population Tubulin-Different-Phenotype (%): 72%
  Total Cell Count: 224
[5]
  Population Apoptotic (%): 91%
  Population Fragmented Nuclei (%): 10%
  Population Healthy Nuclei (%): 66%
  Population Hoechst High Intensity Objects (%): 14%
  Population Membrane Permeable-Phenotype (%): 0%
  Population Mitochondria Different-Phenotype (%): 80%
  Population Mitotic Cells (%): 8%
  Population Normal (%): 85%
  Population Pyknosed Nuclei (%): 22%
  Population Tubulin-Different-Phenotype (%): 61%
  Total Cell Count: 228
[6]
  Population Apoptotic (%): 77%
  Population Fragmented Nuclei (%): 13%
  Population Healthy Nuclei (%): 76%
  Population Hoechst High Intensity Objects (%): 15%
  Population Mitochondria Different-Phenotype (%): 86%
  Population Mitotic Cells (%): 22%
  Population Normal (%): 84%
  Population Pyknosed Nuclei (%): 10%
  Total Cell Count: 202
[7]
  Population Apoptotic (%): 71%
  Population Fragmented Nuclei (%): 16%
  Population Healthy Nuclei (%): 44%
  Population Hoechst High Intensity Objects (%): 41%
  Population Membrane Permeable-Phenotype (%): 0%
  Population Mitochondria Different-Phenotype (%): 85%
  Population Mitotic Cells (%): 28%
  Population Normal (%): 58%
  Population Pyknosed Nuclei (%): 38%
  Population Tubulin-Different-Phenotype (%): 88%
  Total Cell Count: 237
[8]
  Population Apoptotic (%): 78%
  Population Fragmented Nuclei (%): 15%
  Population Healthy Nuclei (%): 54%
  Population Hoechst High Intensity Objects (%): 45%
  Population Membrane Permeable-Phenotype (%): 3%
  Population Mitochondria Different-Phenotype (%): 91%
  Population Mitotic Cells (%): 21%
  Population Normal (%): 54%
  Population Pyknosed Nuclei (%): 29%
  Population Tubulin-Different-Phenotype (%): 82%
  Total Cell Count: 207
[9]
  Population Apoptotic (%): 82%
  Population Fragmented Nuclei (%): 12%
  Population Healthy Nuclei (%): 51%
  Population Hoechst High Intensity Objects (%): 18%
  Population Membrane Permeable-Phenotype (%): 1%
  Population Mitochondria Different-Phenotype (%): 88%
  Population Mitotic Cells (%): 17%
  Population Normal (%): 81%
  Population Pyknosed Nuclei (%): 35%
  Population Tubulin-Different-Phenotype (%): 68%
  Total Cell Count: 232
[10]
  Population Apoptotic (%): 61%
  Population Fragmented Nuclei (%): 17%
  Population Healthy Nuclei (%): 65%
  Population Hoechst High Intensity Objects (%): 21%
  Population Membrane Permeable-Phenotype (%): 0%
  Population Mitochondria Different-Phenotype (%): 84%
  Population Mitotic Cells (%): 38%
  Population Normal (%): 78%
  Population Pyknosed Nuclei (%): 17%
  Population Tubulin-Different-Phenotype (%): 59%
  Total Cell Count: 193
[11]
  Population Apoptotic (%): 71%
  Population Fragmented Nuclei (%): 16%
  Population Healthy Nuclei (%): 46%
  Population Hoechst High Intensity Objects (%): 57%
  Population Membrane Permeable-Phenotype (%): 1%
  Population Mitochondria Different-Phenotype (%): 78%
  Population Mitotic Cells (%): 28%
  Population Normal (%): 42%
  Population Pyknosed Nuclei (%): 37%
  Population Tubulin-Different-Phenotype (%): 76%
  Total Cell Count: 262
[12]
  Population Apoptotic (%): 83%
  Population Fragmented Nuclei (%): 25%
  Population Hoechst High Intensity Objects (%): 56%
  Population Membrane Permeable-Phenotype (%): 8%
  Population Mitochondria Different-Phenotype (%): 85%
  Population Mitotic Cells (%): 16%
  Population Normal (%): 43%
  Population Pyknosed Nuclei (%): 28%
  Population Tubulin-Different-Phenotype (%): 79%
  Total Cell Count: 238

## CN(C)C(=O)Cn1cc(-c2ccc(-c3nnc4ccccn34)cc2)cn1
[1]
  Population Apoptotic (%): 31%
  Population Fragmented Nuclei (%): 7%
  Population Healthy Nuclei (%): 80%
  Population Hoechst High Intensity Objects (%): 9%
  Population Membrane Permeable-Phenotype (%): 0%
  Population Mitochondria Different-Phenotype (%): 40%
  Population Mitotic Cells (%): 68%
  Population Normal (%): 90%
  Population Pyknosed Nuclei (%): 11%
  Population Tubulin-Different-Phenotype (%): 32%
  Total Cell Count: 432
[2]
  Population Apoptotic (%): 43%
  Population Healthy Nuclei (%): 79%
  Population Hoechst High Intensity Objects (%): 10%
  Population Mitochondria Different-Phenotype (%): 59%
  Population Mitotic Cells (%): 56%
  Population Normal (%): 89%
  Population Pyknosed Nuclei (%): 12%
  Population Tubulin-Different-Phenotype (%): 27%
  Total Cell Count: 337
[3]
  Population Apoptotic (%): 32%
  Population Fragmented Nuclei (%): 9%
  Population Healthy Nuclei (%): 76%
  Population Hoechst High Intensity Objects (%): 7%
  Population Membrane Permeable-Phenotype (%): 0%
  Population Mitochondria Different-Phenotype (%): 61%
  Population Mitotic Cells (%): 67%
  Population Normal (%): 92%
  Population Pyknosed Nuclei (%): 14%
  Population Tubulin-Different-Phenotype (%): 42%
  Total Cell Count: 427
[4]
  Population Apoptotic (%): 51%
  Population Fragmented Nuclei (%): 7%
  Population Healthy Nuclei (%): 80%
  Population Hoechst High Intensity Objects (%): 8%
  Population Mitochondria Different-Phenotype (%): 55%
  Population Mitotic Cells (%): 48%
  Population Normal (%): 91%
  Population Pyknosed Nuclei (%): 12%
  Population Tubulin-Different-Phenotype (%): 18%
  Total Cell Count: 356
[5]
  Population Apoptotic (%): 27%
  Population Fragmented Nuclei (%): 10%
  Population Healthy Nuclei (%): 77%
  Population Hoechst High Intensity Objects (%): 6%
  Population Membrane Permeable-Phenotype (%): 0%
  Population Mitochondria Different-Phenotype (%): 28%
  Population Mitotic Cells (%): 72%
  Population Normal (%): 93%
  Population Pyknosed Nuclei (%): 12%
  Population Tubulin-Different-Phenotype (%): 22%
  Total Cell Count: 595
[6]
  Population Apoptotic (%): 46%
  Population Fragmented Nuclei (%): 9%
  Population Healthy Nuclei (%): 82%
  Population Hoechst High Intensity Objects (%): 7%
  Population Mitochondria Different-Phenotype (%): 44%
  Population Mitotic Cells (%): 53%
  Population Normal (%): 92%
  Population Pyknosed Nuclei (%): 7%
  Population Tubulin-Different-Phenotype (%): 18%
  Total Cell Count: 447
[7]
  Population Apoptotic (%): 35%
  Population Fragmented Nuclei (%): 7%
  Population Healthy Nuclei (%): 78%
  Population Hoechst High Intensity Objects (%): 4%
  Population Membrane Permeable-Phenotype (%): 0%
  Population Mitochondria Different-Phenotype (%): 44%
  Population Mitotic Cells (%): 64%
  Population Normal (%): 95%
  Population Pyknosed Nuclei (%): 13%
  Population Tubulin-Different-Phenotype (%): 27%
  Total Cell Count: 506
[8]
  Population Apoptotic (%): 61%
  Population Fragmented Nuclei (%): 13%
  Population Healthy Nuclei (%): 79%
  Population Hoechst High Intensity Objects (%): 7%
  Population Mitochondria Different-Phenotype (%): 39%
  Population Mitotic Cells (%): 38%
  Population Normal (%): 92%
  Population Pyknosed Nuclei (%): 7%
  Population Tubulin-Different-Phenotype (%): 11%
  Total Cell Count: 425
[9]
  Population Apoptotic (%): 18%
  Population Fragmented Nuclei (%): 11%
  Population Healthy Nuclei (%): 81%
  Population Hoechst High Intensity Objects (%): 3%
  Population Membrane Permeable-Phenotype (%): 0%
  Population Mitochondria Different-Phenotype (%): 20%
  Population Mitotic Cells (%): 81%
  Population Normal (%): 96%
  Population Pyknosed Nuclei (%): 6%
  Population Tubulin-Different-Phenotype (%): 13%
  Total Cell Count: 946
[10]
  Population Apoptotic (%): 32%
  Population Healthy Nuclei (%): 80%
  Population Hoechst High Intensity Objects (%): 4%
  Population Mitochondria Different-Phenotype (%): 22%
  Population Mitotic Cells (%): 67%
  Population Normal (%): 95%
  Population Pyknosed Nuclei (%): 7%
  Population Tubulin-Different-Phenotype (%): 12%
  Total Cell Count: 572
[11]
  Population Apoptotic (%): 30%
  Population Fragmented Nuclei (%): 18%
  Population Healthy Nuclei (%): 74%
  Population Hoechst High Intensity Objects (%): 5%
  Population Membrane Permeable-Phenotype (%): 0%
  Population Mitochondria Different-Phenotype (%): 24%
  Population Mitotic Cells (%): 69%
  Population Normal (%): 94%
  Population Pyknosed Nuclei (%): 6%
  Population Tubulin-Different-Phenotype (%): 14%
  Total Cell Count: 753
[12]
  Population Apoptotic (%): 37%
  Population Fragmented Nuclei (%): 14%
  Population Healthy Nuclei (%): 79%
  Population Hoechst High Intensity Objects (%): 2%
  Population Mitochondria Different-Phenotype (%): 27%
  Population Mitotic Cells (%): 62%
  Population Normal (%): 97%
  Population Pyknosed Nuclei (%): 5%
  Population Tubulin-Different-Phenotype (%): 12%
  Total Cell Count: 616
